WT yeast gro inh – growth inhibition of WT yeast, mitochondrial fusion screen. mitochondrial fusion phenotypic screen, WT strain. inhibition, % at 10 µM. hit rate 2.1% among 190,000; in the data active means inhibition above about 58%; tested in S. cerevisiae
GRIN3A LBD mod – modulates the human NR3A ligand-binding domain | hit rate 2.5% among 340,000 | AID 1259313 | NR3A LBD differential scanning fluorimetry, Tm shift; 0% = protein alone, 100% = glycine-bound protein | Tm shift relative to glycine control, % at 25 µM;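 active means melting temperature shift of at least 10% of the positive control shift, at one fixed dose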
TbMetRS inhib – Trypanosoma brucei MetRS inhibition; hit rate 0.4% among 360,000; AID 624268; inhibition, % at 11.9 µM; purified T. brucei MetRS, ATP depletion, Kinase-Glo luminescence;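 active means inhibition above a per-plate cutoff of the control wells' mean inhibition plus 3 SD, cut at about 5.5% in these data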
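System: purified T. brucei MetRS enzyme / Detection: Kinase-Glo luciferase luminescence reporting remaining unconsumed ATP / Medium: HEPES buffer with MgCl2, KCl, DTT, spermine, BSA, pyrophosphatase / Replication: singlicate, one well per compound / Evaluation: percent inhibition relative to median high and low control wells / Schedule: 2 h aminoacylation at 25 °C after 15 min preincubation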
CHOP inh – CHOP inhibition in unfolded protein response | hit rate 3.8% among 220,000 | inhibition, % at 10 µM | CHO-K1 CHOP-promoter luciferase, tunicamycin-induced, 15-18 h | AID 2732;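 active means compounds that reduced the stress-induced luciferase reporter signal by more than about 70% of percent inhibition, limit read from the data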
MPTP inh – inhibitors of mitochondrial permeability transition pore; isolated mouse mitochondria, Ca2+ swelling absorbance, 30 min; inhibition, % at 10 µM; hit rate 1.4% among 360,000; AID 602449;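 active means inhibition of 50% or more, scaled per plate between neutral and stimulator controls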
EBV gp42 block – inhibitors of Epstein-Barr virus glycoprotein 42; Q1HVG2; Fluorescence polarization binding assay, mP read-out; inhibition, % (tested at 21.74 µM); hit rate 0.42% among 220,000; in the data active means inhibition above about 50%
Target sequence (Q1HVG2 whole entry, looked up): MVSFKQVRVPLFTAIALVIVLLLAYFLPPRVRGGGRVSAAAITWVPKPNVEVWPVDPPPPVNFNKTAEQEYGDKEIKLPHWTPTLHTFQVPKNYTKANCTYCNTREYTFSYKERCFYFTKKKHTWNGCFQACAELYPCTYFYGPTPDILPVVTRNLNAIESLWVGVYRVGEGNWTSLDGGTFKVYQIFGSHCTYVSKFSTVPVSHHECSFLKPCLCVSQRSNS
Rh123 counter – membrane potential counter-screen of mitochondrial pore inhibitors | shares compounds with MPTP inh | isolated mitochondria, Rhodamine 123 fluorescence | inhibition, % at 10 µM | hit rate 78% among 5,000; in the data active means inhibition above about 22%
MPTP swell DR – dose response confirmation of mitochondrial permeability transition pore inhibitors. shares compounds with MPTP inh. isolated mitochondria swelling, absorbance. IC50, µM. hit rate 58% among 780. AID 651561; in the data active means IC50 below about 20 µM
MPTP counter DR – active in counter-screen for permeability transition pore inhibitors; shares compounds with MPTP inh; isolated mitochondria counterscreen, fluorescence read-out; IC50, µM; hit rate 49% among 780; in the data active means IC50 below about 80 µM
Of the large screens only hits and unclear results are named; the others gave an inactive call (follow-up assays come after a bar, where shown). Only some compounds are listed: those with a hit (about 6.4% of all), similar ones and a draw of the others.

CCN(C(=S)Nc1ccc(Oc2ccccc2)cc1)c1ccccc1	MPTP inh 91 | Rh123 counter 97
COc1ccccc1-c1c(-c2ccc(OCC(=O)NN)cc2O)n[nH]c1C(F)(F)F	none
CN1CCN(c2ccc(NC(=O)c3ccc(C(F)(F)F)cc3)cn2)CC1	none
Cc1cc([N+](=O)[O-])ccc1NC(=O)Nc1ccc(F)cc1F	MPTP inh 98 | Rh123 counter 78
CCc1ccc(OC)c(S(=O)(=O)Nc2ccc(Cc3ccncc3)cc2)c1	MPTP inh 79 (no result: WT yeast gro inh, CHOP inh, EBV gp42 block) | Rh123 counter 83
COc1ccc(N(CC(=O)Nc2ccc(F)c(Cl)c2)S(=O)(=O)c2c(C)noc2C)cc1	GRIN3A LBD mod 16, MPTP inh 69 | Rh123 counter 78
Cc1cc(OCC(O)CN)ccc1Cl (stereo not drawn)	none
O=C(N/N=C1/CCc2ccccc21)C1CC1	none
Cc1cc(=O)c2c(N(C)C)cccc2[nH]1	none (no result: WT yeast gro inh, GRIN3A LBD mod, CHOP inh, EBV gp42 block)
Cc1ccc(-n2[nH]c(C)c(/C=N/c3ccccn3)c2=O)cc1	none
CCOC(=O)CCc1nc2ccccc2[nH]1	none
O=C(Cc1sc(-c2ccccc2)nc1-c1ccccc1)Nc1ccc(Cl)cc1	GRIN3A LBD mod 24, MPTP inh 69 | Rh123 counter inactive | MPTP swell DR 12 | MPTP counter DR <2.5
COc1cccc(NC(=S)Nc2ccc(Br)cc2Cl)c1	MPTP inh 56 (no result: WT yeast gro inh) | Rh123 counter 69
O=S(=O)(NCC1CCCO1)c1ccc(-c2ccc(Cl)cc2)cc1 (stereo not drawn)	none
Cc1ccc(-c2csc(N3CCC(NS(=O)(=O)c4ccc5c(c4)OCCO5)CC3)n2)cc1	MPTP inh 95 | Rh123 counter 95
COc1ccc(NC(=O)c2c(C(F)(F)F)nn(C)c2Cl)cc1	none
Cc1ccc(NC(=S)N(Cc2ccc(Cl)cc2)Cc2ccc(C(=O)O)cc2)cc1Cl	none
O=C(CN(C1CCCCC1)S(=O)(=O)c1ccccc1)N1CCCC1	none
Clc1ccc2nc(CSc3nnc(-c4c[nH]c5ccccc45)o3)cn2c1	none (no result: WT yeast gro inh, CHOP inh, EBV gp42 block)
Cc1nn(-c2ccccc2)nc1C(=O)Nc1nnc(C(F)(F)F)s1	MPTP inh 72.7 (no result: WT yeast gro inh) | Rh123 counter 79.3
CCc1ccc(NC(=O)C2C3C=CC(C4CC34)C2C(=O)O)cc1 (stereo not drawn)	none
CC(C)OC(=O)c1cc(NC(=S)Nc2ccc([N+](=O)[O-])cc2)cc(C(=O)OC(C)C)c1	CHOP inh 75, MPTP inh 97 | Rh123 counter 100
CCN(CC)S(=O)(=O)c1ccc(N2CCCCC2)c(NC(=O)c2ccncc2)c1	none
Cc1cccc(N(C(=O)Nc2ccccc2)C2=NCC(C)S2)c1 (stereo not drawn)	none
N#CC(C#N)=Cc1cn(-c2ncc(C(F)(F)F)cc2Cl)c2ccccc12	none
COc1cccc(NC(=O)Nc2nc(SC)ns2)c1	GRIN3A LBD mod 12, MPTP inh 69 (no result: WT yeast gro inh, CHOP inh, EBV gp42 block) | Rh123 counter 81
CCOc1ccc(NC(=O)C[n+]2ccc(N(C)C)cc2)cc1	none
COc1ccc(C)cc1Nc1n[n+](-c2ccccc2)c(-c2ccc(N(C)C)cc2)s1	MPTP inh 89 (no result: WT yeast gro inh, CHOP inh, EBV gp42 block) | Rh123 counter 100
N#Cc1c(NC(=O)c2ccccc2)sc2c1CCC2	none
CC1(C)CC(=O)c2cnc(NC(=O)Cc3ccc(Cl)cc3)nc2C1	none
Cc1cc(C)n2nc(-c3ccc(Br)cc3)cc2n1	none (no result: WT yeast gro inh, CHOP inh, EBV gp42 block)
COCCn1c(=NC(=O)CN2C(=O)CCC2=O)sc2cc(S(N)(=O)=O)ccc21	none
CCOC(=O)C1(Cc2cccc(OC)c2)CCN(C/C=C/c2ccc(OC)cc2)CC1	MPTP inh 80 | Rh123 counter 79
Clc1c(Cl)c(Cl)c2n[nH]nc2c1Cl	MPTP inh 72 (no result: WT yeast gro inh) | Rh123 counter 77
COc1ccc2nc(C)cc(SCC(=O)N/N=C/c3cccc4ccccc34)c2c1	MPTP inh 128 | Rh123 counter inactive | MPTP swell DR inactive | MPTP counter DR inactive
CCOc1ccc(/C=N/NC(=S)NC2CC3CC2C2C=CCC32)cc1 (stereo not drawn)	none (no result: WT yeast gro inh)
C[C@H](CO)N1C[C@H](C)[C@@H](CN(C)C(=O)Nc2ccccc2)Oc2ccc(NC(=O)C3CCCCC3)cc2C1=O	none (no result: WT yeast gro inh, CHOP inh, EBV gp42 block)
CCOc1ccc(C(C(=O)NC2CCCCC2)N(C(=O)c2ccco2)c2ccc(-n3cnnn3)c(C)c2)cc1 (stereo not drawn)	none
CC1CCC2(CC1)NC(=O)N(CC(=O)N1CCc3ccccc3C1)C2=O (stereo not drawn)	none
Cc1cc(Nc2ccc([N+](=O)[O-])cc2)nc2ccccc12	GRIN3A LBD mod 39, MPTP inh 76 | Rh123 counter 58
O=C(CN1C(=O)NC2(CCCCCCC2)C1=O)Nc1ccc(Br)cc1	none (no result: WT yeast gro inh, CHOP inh, EBV gp42 block)
CCCN(CCC)Cc1cc2ccccc2c2c1COC2	none
O=C(O)C1CC=CCC1C(=O)N1CCN(c2nc(-c3ccccc3)c3ccccc3n2)CC1 (stereo not drawn)	MPTP inh 82.6 | Rh123 counter inactive | MPTP swell DR 10.3 | MPTP counter DR inactive
O=C(Nc1ccccc1)N1CCSc2cc(Cl)ccc21	none
Cc1ccc(/C=N/OC(=O)c2c(C)noc2-c2snnc2C)cc1	none (no result: WT yeast gro inh)
COc1ccccc1CC(=O)Nc1ccc([N+](=O)[O-])cc1O	MPTP inh 54 | Rh123 counter 82
O=C1CCCN2N=C(SCC(=O)N3N=C(c4ccc(Br)cc4)CC3c3ccc(F)cc3)SC2=N1 (stereo not drawn)	none
CCc1ccc(C(=O)COC(=O)CNC(=O)Cc2ccccc2)cc1	none (no result: WT yeast gro inh, CHOP inh, EBV gp42 block)
Cc1cccc(C)c1NC(=O)CNC(=O)c1cn(-c2ccccc2)nc1-c1ccccc1	none (no result: WT yeast gro inh, CHOP inh, EBV gp42 block)
NC(=O)COC(=O)CCCSc1nc2ccccc2s1	none
C/C(CC(=O)N1CCN(C=O)CC1)=N\NC(=O)c1ccc(Cl)cc1	none
O=[N+]([O-])c1ccc(C(O)CN2CCN(c3ccccc3)CC2)cc1 (stereo not drawn)	none (no result: WT yeast gro inh, CHOP inh, EBV gp42 block)
COc1ccc(C(=O)COC(=O)c2ccccc2NS(=O)(=O)c2ccc(O)c([N+](=O)[O-])c2)cc1	MPTP inh 71 (no result: WT yeast gro inh) | Rh123 counter 51
Cc1[nH]c(C)c(S(=O)(=O)N2CCN(c3cccc(Cl)c3)CC2)c1C(=O)N1CCCC1	none (no result: WT yeast gro inh, CHOP inh, EBV gp42 block)
CCCCCCC1CC(CCc2nc(=S)[nH][nH]2)C(=O)O1 (stereo not drawn)	none
CC(C)c1ccc(NC(=S)Nc2ccc(OC(F)(F)F)cc2)cc1	MPTP inh 90 | Rh123 counter 90
CC(C)CCNC(=S)Nc1ccc(Br)cc1	WT yeast gro inh 68, MPTP inh 100 | Rh123 counter 88
NC(=O)[C@H]1CC2(CC(c3cccc(NC(=O)CC(c4ccccc4)c4ccccc4)c3)=NO2)CN1C(=O)c1ccccc1C(=O)c1ccccc1 (stereo partly drawn)	none (no result: WT yeast gro inh)
CCN(CC)C(=O)CSc1ccc(C(F)(F)F)cc1[N+](=O)[O-]	none
CSc1nc2ccc(NS(=O)(=O)c3ccc(Cl)s3)cc2s1	MPTP inh 87 | Rh123 counter 77
CCOc1ccc(S(=O)(=O)NCc2ccncc2)cc1	CHOP inh 78, MPTP inh 99 | Rh123 counter 85
Cc1ccc(Cl)cc1NC(=S)NCc1cccn1C	MPTP inh 64 | Rh123 counter 47
CCOC(=O)c1cnc(SC)nc1Nc1cccc(F)c1	none

Screens (PubChem BioAssay)
